This sample holds only a part of the variants without activity.
B1: tRNA (parent)
chain: GUUCCGUUGGCGUAAUGGUAACGCGUCUCCCUCCUAAGGAGAAGACUGCGGGUUCGAGUCCCGUACGGAACG

Variants of: B1
Assay: yeast fitness relative to wild type (ratio to wild type); higher = fitter; tRNA-Arg(CCU), competitive growth, 37 C, YPD
Method in brief: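 Start and end populations of a pooled competition were compared by 100-nucleotide paired-end sequencing of gene amplicons. The Saccharomyces cerevisiae strains carried tRNA-Arg(CCU) gene variants at the native genomic locus, synthesised with a 3% per-site mutation rate at 69 sites, and competed in YPD at 37°C for 24 hours in six parallel replicates. Darwinian fitness relative to wild type was based on the change in genotype frequencies. Genotypes required ≥ 100 starting reads, and estimates < 0.5 were set to 0.5.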

| Variant | yeast fitness |
| --- | --- |
| C4U C33A C49U U54G | ≤ 0.5 |
| C5G C27U A43U | 0.54 |
| A20G U35C G50C | ≤ 0.5 |
| C4A A14U A20C U28G C66U | 0.557 |
| G18C C27A C55U G63C | ≤ 0.5 |
| C5U A20U U26A G52A | ≤ 0.5 |
| U3A A20C U32A A70G | ≤ 0.5 |
| C24G U26C A37G U54G C61G | 0.51 |
| U2G C33U G52A | ≤ 0.5 |
| C11U C49U | 0.976 |
| A20C A43U G48C | 0.615 |
| C27U C33U G51A | 0.612 |
| G25C G39C U54G A65U | 0.514 |
| A14C C31A | 0.669 |
| A14C U19A C49U C62G G63A | ≤ 0.5 |
| U2G U26G | 0.693 |
| C5U U16C A20G A40G A43G G67C | ≤ 0.5 |
| C34A A42U G58A C62U G63A | ≤ 0.5 |
| A15U U26A A57C | ≤ 0.5 |
| C24U A45U G58A | 0.647 |
| A20U C29U C49G C55A | 0.522 |

| Variant | yeast fitness |
| --- | --- |
| C27A A42C | 0.751 |
| U16C A40U U47A | 0.532 |
| C33G A42G G52A C62A A69U A70U | ≤ 0.5 |
| G39C C62U G63C | ≤ 0.5 |
| A14G U26C A37G G67A | 0.539 |
| A42C A57G C61U | ≤ 0.5 |
| C4A G17C A20G C31G A37C | ≤ 0.5 |
| G9A A20G G38A C62U | 0.676 |
| A45C C49G | 0.721 |
| C5G U47A G52A G68C | ≤ 0.5 |
| U16A C22G U26C C34G A37C A40U A45G C62A | ≤ 0.5 |
| U7A A42C C62U | ≤ 0.5 |
| U28C A37C A40U G50A C60G | ≤ 0.5 |
| U2G A14U A20G C33G C61U A70C | ≤ 0.5 |
| A20C C55A | 0.699 |
| A57G C62G C66U | 0.596 |
| A15U A43C G48A G68C | ≤ 0.5 |
| C22G A40G A70U | 0.609 |
| C5A G17C A57U | ≤ 0.5 |
| G18C A36U | 0.551 |
| G39A C55G G56A A69U A70G | ≤ 0.5 |

| Variant | yeast fitness |
| --- | --- |
| C24G C34G A43U G67C | ≤ 0.5 |
| C33G U47C C62A | 0.601 |
| U8C G12A G18A A37C C55A C60G G63C | ≤ 0.5 |
| G6A U8C U54C | 0.552 |
| G12A C24G | 0.758 |
| C11A C30G | ≤ 0.5 |
| C30G C60U C62G C66A | 0.695 |
| C27U U32C A70C | 0.68 |
| A42G A57C C61G | 0.708 |
| U8A U16A C27G C31A U59C C61U | ≤ 0.5 |
| G10U A20C A57G | 0.511 |
| C4G C11A A14C | ≤ 0.5 |
| C11U G51A A65U | ≤ 0.5 |
| U16G G39A A45C G67A | ≤ 0.5 |
| C31U G52C | 0.661 |
| C34U C49A | 0.585 |
| U3C A14G C30U A45C C46G A65G | ≤ 0.5 |
| G9C C30U U47A G67C | 0.559 |
| C24A A36C G48C G52C | ≤ 0.5 |
| C33G A45C C66A | 0.514 |
| U2A C60U A65U | ≤ 0.5 |

| Variant | yeast fitness |
| --- | --- |
| C31G C34U A40C C66A | ≤ 0.5 |
| U8G G39C U59G C66U | ≤ 0.5 |
| C31G A45U | 0.987 |
| A20G C29U A57C | ≤ 0.5 |
| C22U A36U C49U G58C | 0.575 |
| U8A U19C | 0.805 |
| G6C U32A A37U | 0.583 |
| C22U A42U | 0.749 |
| A15C A43G | 0.689 |
| U13A A40U G52U C55G | ≤ 0.5 |
| C5G A14C C30U C49U C61A | ≤ 0.5 |
| U2G G39A G51A | ≤ 0.5 |
| U13C C66G | 0.742 |
| U3C A20C C46U C60U C61U | 0.759 |
| U13A U28C C60A | 0.551 |
| C27A U28G U64C | ≤ 0.5 |
| C4A U7C A15G C30A A57C | ≤ 0.5 |
| G6A C31G G41A | ≤ 0.5 |
| G6C A20U | 0.812 |
| C24A U32C C61G | ≤ 0.5 |
| C24U A43G A69U | 0.819 |

Source: the RNAGym collection of RNA variant scans (doi:10.1126/science.aae0568)
